Shown are actives, neighbours in structure and some others; about 2.5% of the full set was active somewhere.
NPY-Y2 PAM-ag = potentiators or agonists of human neuropeptide Y receptor Y2. P49146. cells expressing NPY-Y2, potentiator/agonist read-out. activation, % at 3.6 µM. 220,000 tested, 0.45% active. AID 1359; in the data active = activation above about 27%;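 also: cells stimulated with NPY near EC25 plus isoproterenol at EC100; 0% = vehicle plus submaximal agonist and 100% = vehicle plus saturating agonist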
NPY Y1 blocker = blocks the human neuropeptide Y Y1 receptor; P25929; HEK293-CNG Y1 cells, membrane potential fluorescence; NPY at EC95, then isoproterenol; inhibition, % at 3.6 µM; 200,000 tested, 1% active;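 active = inhibition above the campaign mean inhibition of all tested compounds plus 3 SD, cut at about 20% in these data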;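 also: 0% = DMSO wells given NPY plus isoproterenol and 100% = isoproterenol alone without NPY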
Target sequence (P25929 whole entry, looked up): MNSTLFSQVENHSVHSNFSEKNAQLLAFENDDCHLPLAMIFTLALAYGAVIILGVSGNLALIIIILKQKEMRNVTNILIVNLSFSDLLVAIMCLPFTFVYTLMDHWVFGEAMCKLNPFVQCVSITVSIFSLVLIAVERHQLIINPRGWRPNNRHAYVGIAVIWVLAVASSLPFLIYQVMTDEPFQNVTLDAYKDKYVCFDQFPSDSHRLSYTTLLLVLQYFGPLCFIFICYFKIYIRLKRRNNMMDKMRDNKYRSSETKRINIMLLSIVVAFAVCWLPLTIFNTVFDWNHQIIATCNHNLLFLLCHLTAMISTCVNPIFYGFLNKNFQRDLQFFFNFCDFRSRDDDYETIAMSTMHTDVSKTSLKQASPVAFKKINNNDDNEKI
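Material: Y1- and CNG-channel-expressing HEK293 cells / Probe or stimulus: NPY 25 nM then isoproterenol 1 µM plus Ro 20-1724 25 µM / Doses: 3.6 µM single dose, DMSO 0.4% / Schedule: compound incubation 1 h at room temperature, readout 45 min post-stimulation / Signal: membrane potential fluorescence / Benchmarks: isoproterenol-only wells as full block versus NPY-plus-isoproterenol wells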
NPY-Y2 antag = antagonists of human neuropeptide Y receptor Y2; NPY-Y2 expressing cells, antagonist mode; 140,000 tested, 0.99% active; inhibition, % at 2.7 µM; P49146; in the data active = inhibition above about 17%;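 also: 0% = vehicle with agonist challenge and 100% = reference antagonist with challenge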
NPY-Y1 PAM-ag = human NPY-Y1 potentiation or agonism, primary screen; P25929; NPY-Y1 expressing cells, potentiator/agonist activation; activation, % at 3.6 µM; 220,000 tested, 0.37% active; AID 1304; in the data active = activation above about 33%, passing the limit was not always enough;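 also: cells stimulated with NPY at EC10 then isoproterenol at EC100; 0% = low agonist plus stimulus and 100% = saturating agonist plus stimulus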
Ins promoter up = MIN6 insulin promoter up-regulation; MIN6 insulin promoter-GFP reporter, high-content imaging; hits give high values; 190,000 tested, 0.3% active; AID 1625; z-score at 5 µM;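 active = z-score above 3 at 5 µM with at least 500 cells counted in the well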
Insulin prom inh = TRM-6 insulin promoter activity inhibition; TRM-6 cells, insulin promoter-eGFP reporter, imaging; reporter expression induced with tamoxifen; inhibition, % at 2 µM; 130,000 tested, 0.9% active;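 active = inhibition above the mean plus 3 SD, with well images judged a real hit on visual review, cut at about 60% in these data, passing the limit was not always enough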
Starred values were filed as active, the others as inactive; ? = inconclusive; . = no result shown.

SMILES	NPY-Y2 PAM-ag	NPY Y1 blocker	NPY-Y2 antag	NPY-Y1 PAM-ag	Ins promoter up	Insulin prom inh
COC(=O)c1ccc(COc2ccccc2/C=N/O)o1	-1	.	.	2	-0.07	.
CCN(CC)CCCNC(=O)C1CCN(C(=O)c2cc3sccc3n2Cc2ccc(F)cc2)CC1	100*	-5	1	64*	0.46	.
CCOC(=O)c1cc(-c2ccc(Cl)cc2)nc2c1c(C)nn2CCC#N	-31	25*	33*	-74	-1.1	-26
CCCCc1ccc(NC(=S)NCCN2CCOCC2)cc1	-5	2	.	-10	-0.93	.
c1ccc(Oc2nnc(-c3cccs3)c3ccccc23)cc1	-12	-1	4	12	0.32	23
COc1ccc(C)cc1NC(=O)COC(C)=O	7	-6	2	18	3.5*	-15
CNC(=O)c1cc2c(s1)-c1ccccc1CC2	4	-4	.	-6	0.13	-15
CN1CCN(c2ccccc2NC(=O)Cc2ccc(Cl)cc2)CC1	-13	23*	24*	-7	-0.93	-7
COC(=O)c1ccc(-c2ccc(Cl)cc2)nc1C	-5	-3	7	-17	0.41	17
O=[N+]([O-])c1ccccc1Nc1c2ccccc2nc2ccccc12	49*	-8	.	50*	-0.11	.
COc1ccccc1C1(CC(=O)N2CCCCC2)CCOC(C(C)C)C1 (configuration not stated)	-13	-2	0	8	0.29	-69
COCCN(CCOC)C(=O)COC(=O)c1cc([N+](=O)[O-])ccc1Cl	-2	.	.	12	-1	.
Cc1cc(Nc2ncc(Cl)cc2Cl)n(-c2ccccc2C)n1	-1	29*	20*	-12	1	29
CCc1ccc(-c2nc(CSCC(=O)NCc3ccco3)c(C)o2)cc1	-8	21*	.	-3	0.41	40
COC(=O)CCn1nc(-c2ccc(C)cc2)c2ccccc2c1=O	4	5	.	0	-0.29	-100
O=C(Nc1cc(C(F)(F)F)ccc1N1CCOCC1)C1Cc2ccccc2CN1C(=O)c1ccco1 (configuration not stated)	8	26*	19*	2	-0.3	-18
CN(C1=C(NC(=O)c2ccc(Cl)cc2)C(=O)c2ccccc2C1=O)c1ccccc1	72*	-20	-10	56*	0.66	.
Cc1nc2sc(C(=O)c3ccccc3)c(N)c2c(C)c1C	1	-3	.	-3	0.85	.
CC1(C)Cc2c(sc3nc[nH]c(=O)c23)CO1	6	-1	.	9	-0.06	100*
CN(C)CCN(C(=O)c1ccc(S(=O)(=O)N(C)c2ccccc2)cc1)c1nc2cc3c(cc2s1)OCCO3	0	.	.	-26	-0.15	.
CCc1[nH]nc2c1C(c1cccnc1)C(C#N)=C(N)O2 (configuration not stated)	8	1	2	5	0.94	27
O=C(Nc1ccc(OCC(=O)N2CCOCC2)cc1)Nc1cccc2ccccc12	5	0	.	9	-1.7	53
CCCCOc1cccc(C(=O)NNC(=S)NC2CCCCC2)c1	-7	4	1	-15	-0.64	.
CCCC(=O)Nc1nnc(SCC(=O)N2CCN(c3ccccc3)CC2)s1	7	.	.	-4	1.1	.
Cc1ccccc1NC(=O)CSc1nc(N)c2c3c(sc2n1)CSC(C)(C)C3	-23	32*	47*	-60	.	.
SMILES	NPY-Y2 PAM-ag	NPY Y1 blocker	NPY-Y2 antag	NPY-Y1 PAM-ag	Ins promoter up	Insulin prom inh
Fc1cccc(F)c1CSc1nc2ccccc2[nH]1	-16	2	3	19	-0.51	75*
Nc1ccccc1-c1nc2ccccc2[nH]1	1	-2	7	-31	-0.67	94*
CCc1ccc(OCC(=O)NC(NC(=S)Nc2ccccc2C)C(Cl)(Cl)Cl)cc1 (configuration not stated)	3	21*	19*	-1	-0.38	.
COc1ccc(C(=O)Nn2c(SCC(=O)c3ccc(Cl)cc3)nc3ccccc3c2=O)cc1	-23	10	11	-35	-0.42	83*
CCCc1cc(=O)[nH]c(SCC(=O)NCCCC(=O)OCC)n1	-17	4	4	11	3.1*	-11
O=C(Nc1ccc(Cl)cc1)c1cc2nc(-c3ccco3)cc(C(F)(F)F)n2n1	9	0	2	-2	-1.7	71*
CCN(CC)c1ccc(/C=N/NC(=O)c2cccc(S(=O)(=O)Nc3ccccc3OC)c2)c(O)c1	35*	-9	-1	47*	?	56
CC12CCC(C(=O)Nc3nc4ccccc4s3)(OC1=O)C2(C)C (configuration not stated)	11	6	.	6	.	35
COc1ccc(C(=O)NN(C)c2nc(C(F)(F)F)nc3ccccc23)cc1	-19	21*	.	-16	-2	.
Cc1[nH]c2c(C)cccc2c1CCNC(=O)c1ccc2c(c1[N+](=O)[O-])C(=O)c1ccccc1C2=O	59*	-22	-6	68*	-0.32	-30
CCOC(=O)CSc1ccc(C(=O)Nc2ccc(OC)cc2)cn1	37*	-4	.	75*	0.73	.
NC(=O)Cn1c(S(=O)(=O)Cc2ccccc2)nc2ccccc21	8	3	1	-4	.	-52
CC(C)(C)NC[C@H](O)COc1nsnc1N1CCOCC1	104*	-11	1	118*	.	-5
CC#CC[N+](C)(C)CCCCCCCCCCCC	-10	13	6	-5	?	?
COc1ccc(C(=O)Nc2ccc(C3CC3(Cl)Cl)cc2)cc1 (configuration not stated)	0	1	.	0	0.21	.
N=C1S/C(=C\c2cn[nH]c2-c2ccc(F)cc2)C(=O)N1c1ccccc1F	7	-2	-1	14	-0.28	44
NC(=O)CN(c1ccc(Cl)cc1)S(=O)(=O)c1ccccc1	-4	3	3	-21	0.44	0
CC(C)(C)NCc1ccc(OCc2cccs2)cc1	-1	5	.	-16	-0.53	-28
COc1ccc2nc(C)c3cc(C)oc3c2c1	17	3	0	9	0.37	90*
Cc1cccc(N2C(=O)C3C4C=CC(C5CC45)C3C2=O)n1 (configuration not stated)	-12	.	.	6	-0.13	.
O=C(O)CSc1c2c(nc3cc(C(=O)NCCN4CCOCC4)ccc13)CCC2	0	.	.	6	0.82	.
O=C(CCN1C(=O)C2CCCCC2C1=O)Nc1ccc(F)c(F)c1F (configuration not stated)	-10	6	.	8	1.2	.
COc1ccc(C2=Nn3c(nnc3-c3ccccc3OC)SC2)cc1OC	-32	30*	30*	-75	-3.3	-200
CC1=NNC(=O)C1CCC(=O)N/N=C/c1c(Cl)cccc1Cl (configuration not stated)	13	0	.	5	-0.1	50

Assay outcomes deposited in PubChem by several laboratories.
